Test results from the EternaBench riboswitch data.

Test system: MS2 coat protein
Experiment: apparent Kd, MS2 coat protein; higher = weaker binding; RNA-MaP array; FMN 200 µM where present
Procedure, shortened: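 Apparent Kd: the median of filtered binding-curve fits from single clusters. Designs were transcribed on Illumina sequencing-chip clusters by stalled E. coli RNA polymerase and titrated with SNAP-549-labelled MS2 coat protein from 0.7 or 1.5 nM, doubling to 3 µM, in 100 mM Tris-HCl pH 7.5, 80 mM KCl, 4 mM MgCl2, BSA, DTT, yeast tRNA and Tween-20. Each series ran without and then with constant ligand, and green signal was normalised to red-channel RNA signal and control-cluster median Fmax.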

[1] = designed as: OFF switch for flavin mononucleotide, no ligand
[2] = ligand present: flavin mononucleotide, designed as: OFF switch for flavin mononucleotide
[3] = designed as: ON switch for flavin mononucleotide, no ligand
[4] = ligand present: flavin mononucleotide, designed as: ON switch for flavin mononucleotide

Sequence	apparent Kd [1]	apparent Kd [2]	apparent Kd [3]	apparent Kd [4]
GUGUAGCAAGGAUAUACAUGAGGAUCACCCAUGUGAAUAAGAUAGAAUAAGAUAAAGUGUAGAAGGUGCAGUGU	39 nM	34.4 nM		
CUAUUGGCAGGAUAUGCUUUUUUUGACAUGAGGAUCACCCAUGUGAUGCAUUUUGGGUUUGCAGAAGGGCCUGAGU	74.3 nM	75.1 nM		
GACAUGGUCCAGAAGGGCUAUUUAUUUAAUUAUUAUUUAGAACAGCAUAGCAGGAUAUGGUUAACAUGAGGAUCACCCAUGUUC			26.2 nM	20.8 nM
AGGUAACAUGAGGAUCACCCAUGUCAGGAUAUCAUGAAGAGGAGAUUAGAGGAGAGGUUGAGAAGGGACUAUAU	76 nM	57.4 nM		
CAGUGCUGUUGAGAGGAUAUGCGGUGAUGGACAUGAGGAUCACCCAUGUUAGCGACAGCGUUACGGCAGAAGGCUCUACCCACUG			49.4 nM	22.4 nM
AAGGCAAUGUCAUGCCCACCGGACAGAAGGCAAUGUGGGCAGCCCGACAUGAGGAUCACCCAUGUUGAGGAUAUGUCCCGUCCU	2.72 nM	2.85 nM		
ACAUGAGGAUCACCCAUGUUAAAUUAGGAUAUAUGACUGCACAUGAGGUUCACCCAUGUUCUACCGUAGAAGGGAUAAAUAAUU			52.6 nM	59.4 nM
AAAACACAUGAGGAUCACCCAUGUAUCUGGACCAUAGGAUAUCCGCGCCCACUAGGGUAUGGAGAAGGGUGAGCCC			161 nM	122 nM
UAUACUUACGAAGGAUAUGGUUACAUGAGGAUCACCCAUGUAUGUAUAUUGAUCUAGUAUUUUAACCAGAAGGUCGUGAGUAUA	65.5 nM	53.4 nM		
AUCAGCUCGUCAGGAUAUACGUCACUGCGUCAGCAGUGUGGUAAGAUCACAUGAGGAUCACCCAUGUAGAAGGGACGAGGUGAU	14.9 nM	265 nM		
ACUUUUUAUGGACAUGAGGAUCACCCAUGUGCCUUGGGCCUCAAGGAUAUAGUAAUUGUCGUGUACUAGAAGGUGAAGCCAUUA			77.2 nM	27.9 nM
UGGUACUAGGGAGGAUAUGGGAAGAUACAUGAGGAUCACCCAUGUUUAAGAAUGCCGAAAGGCAACUAGAAGGCCCUAGUACCU			430 nM	19.9 nM
GGUUGACAAAGUCAACCAUAACGAACAUGAGGAUCACCCAUGUAGGAUAUGCUACUCAAAGAGUAGCAGAAGGACAUGUGCCUU	35.7 nM	293 nM		
GCGUAACAUGAGGAUCACCCAUGUGCCCGAGAAUUCGGGCCGAGAAGGGUGACCGGUCGUAUGGCACAGGAUAUCGACGUUGUG			30.6 nM	13.4 nM
AUUGUAGGAGGAUAUACAUGAGGAUCACCCAUGUCGUCCCAGGAGGACACCUUCCCAUGUAGAAGGCCUGGGAC	31.4 nM	19.3 nM		
CCUCUACAUGAGGAUCACCCAUGUGAGGAUAUCUCGGAGCAGCCACUUAAAGCACUCCAGAGAAGGCACGUGUA	15.3 nM	22.8 nM		
GUUUUCGCAUGAGGAUAUGCUCGCAUUUCAAGAGCAGAAGGUAUGUCUAUAGACAUGAGGAUCACCCAUGUAUUUAACUUUGAA			232 nM	44.5 nM
CUACGGGACGGAGAUCGUGGUGAAGUAGAAGGGUGAGAUGACAUGAGGAUCACCCAUGUAGUAGCGCAGGAUAUACGGCACCGG			388 nM	103 nM
GGCAGACAUGAGGAUCACCCAUGUCAGGAUAUGUGGCGAUCGUCGAUAGACGAUAGCCACAGAAGGGACAUGCC	23.9 nM	39.5 nM		
UAUGUCUUUGUGAGGAUAUACUUUGUUUGGUCGUAGUAGAAGGCACAUGAGGAUCACCCAUGUAGAUUUUUGGU	23.1 nM	36.1 nM		
AUGAGGUCAGGAUAUGCAUGGCGGGACUUGCGUCGUGGCGUGGAGAAGGGACAUGAGGAUCACCCAUGUGGAGA	84.6 nM	76.1 nM		
AUGUUACAUGAGGAUCACCCAUGUGAGGAUAUGUGUAUCCCUAAAAAAGUGUGGGACCAUAGAAGGUACUUGGA	59.2 nM	58.6 nM		
AUAAAACAAAACCACACAUGAGGAUCACCCAUGUCAAGAUUACAGGAUAUCCGGCAGAGAUGCAAGGAGAAGGGUGAUCCCAAA			17.3 nM	56.9 nM
